Data on six molecules can be found in ChEMBL document CHEMBL4715759, “Synthesis, biological evaluation and molecular modeling study of thiadiazolo[3,2-a][1,3]diazepine analogues of HIE-124 as a new class of short acting hypnotics” (Eur J Med Chem, 2016).

The nature of series [1]: Therapeutic Index, ratio of LD50 of Toxicity in iv dosed mouse to minimum effective hypnotic dose in mouse. Type of series: organism-based. To be noted: in vivo, read-out: TI.
For series [2], the system named is Mus musculus. The experiment in a line: Hypnotic activity in mouse assessed as onset of sleep time at 0.8 mmol/Kg, ip by righting reflex. Type of series: functional. An outline of the steps:
(§1)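 Mice were first checked for an intact righting reflex. Single i.p. doses of 0.2–2 mmol/kg were given in DMSO (up to 1 ml/kg), or as a 0.25% aqueous carboxymethylcellulose suspension (up to 10 ml/kg) for larger doses, with vehicle controls. Each mouse was placed under a 30-cm glass funnel and monitored visually and by video. Onset of sleep was timed. Duration ended at regain of the righting reflex 3 times within 1 min. Minimal effective dose recorded; n=6.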

Series [3] has as its system Mus musculus. The experiment in a line: Hypnotic activity in mouse assessed as duration of sleep time at 0.8 mmol/Kg, ip by righting reflex. The series is classed as functional. Put shortly: as §1
Series [4] deals with Mus musculus. Put plainly: Hypnotic activity in mouse assessed as duration of sleep time at 1.6 mmol/Kg, ip by righting reflex. Type of series: functional, organism-based. Put shortly: as §1
Series [5] relates to Mus musculus. Put plainly: Hypnotic activity in mouse assessed as onset of sleep time at 1.6 mmol/Kg, ip by righting reflex. The series is classed as functional. Put shortly:
as §1

Series [6] has as its system Mus musculus. The experiment in a line: Hypnotic activity in mouse assessed as duration of sleep time at 0.06 mmol/Kg, ip in presence of 0.06 mmole/kg thiopenetal by righting reflex. Type of series: functional. An outline of the steps: (§2)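 Mice received a test compound (0.03–0.06 mmol/kg) together with thiopental sodium (0.06 mmol/kg), both i.p. Vehicle was DMSO (up to 1 ml/kg), or 0.25% aqueous sodium carboxymethylcellulose suspension for larger doses (up to 10 ml/kg). Each mouse was kept under a 30-cm glass funnel and watched visually and on video. Sleep onset was timed. Duration ended when the righting reflex was regained 3 times within one minute. n=6.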

Series [7] deals with Mus musculus. Put plainly: Hypnotic activity in mouse assessed as duration of sleep time at 0.4 mmol/Kg, ip by righting reflex. The series is classed as functional. An outline of the steps: as §1
Series [8] deals with Mus musculus. The experiment in a line: Hypnotic activity in mouse assessed as onset of sleep time at 0.06 mmol/Kg, ip in presence of 0.06 mmole/kg thiopenetal by righting reflex. The series is classed as functional. An outline of the steps: as §2
The test system of series [9] is Mus musculus. The experiment in a line: Hypnotic activity in mouse assessed as onset of sleep time at 0.4 mmol/Kg, ip by righting reflex. The series is classed as functional. Put shortly:
as §1

The test system of series [10] is Mus musculus. Put plainly: Hypnotic activity in mouse assessed as duration of sleep time at 0.05 mmol/Kg, ip in presence of 0.06 mmole/kg thiopenetal by righting reflex. The series is classed as functional. Put shortly: as §2
Series [11] has as its system Mus musculus. Put plainly: Hypnotic activity in mouse assessed as onset of sleep time at 0.05 mmol/Kg, ip in presence of 0.06 mmole/kg thiopenetal by righting reflex. Type of series: functional. Put shortly: as §2
Series [12] concerns Mus musculus. Put plainly: Hypnotic activity in mouse assessed as duration of sleep time at 0.2 mmol/Kg, ip by righting reflex. The series is classed as functional. An outline of the steps: (§3)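 Mice screened for intact righting reflex, then dosed i.p. (0.2–2 mmol/kg range; DMSO up to 1 ml/kg, or larger doses suspended in 0.25% aqueous Na-CMC up to 10 ml/kg). Each mouse was held under a 30-cm glass funnel and monitored visually and by video. Onset was recorded at loss of righting reflex. Sleep ended when the reflex was regained 3 times within one minute. n=6.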

In series [13] the test system is Mus musculus. Put plainly: Hypnotic activity in mouse assessed as onset of sleep time at 0.2 mmol/Kg, ip by righting reflex. The series is classed as functional. Put shortly:
as §3

Series [14] has as its system Mus musculus. The experiment in a line: Hypnotic activity in mouse assessed as onset of sleep time at 0.03 mmol/Kg, ip in presence of 0.06 mmole/kg thiopenetal by righting reflex. Type of series: functional. An outline of the steps: as §2
In series [15] the test system is Mus musculus. Put plainly: Hypnotic activity in mouse assessed as duration of sleep time at 0.03 mmol/Kg, ip in presence of 0.06 mmole/kg thiopenetal by righting reflex. The series is classed as functional. Put shortly: as §2
The test system of series [16] is Mus musculus. The experiment in a line: Hypnotic activity in mouse assessed as duration of sleep time at 1 mmol/Kg, ip by righting reflex. The series is classed as functional. An outline of the steps: as §1
Series [17] concerns Mus musculus. The experiment in a line: Hypnotic activity in mouse assessed as onset of sleep time at 1 mmol/Kg, ip by righting reflex. Type of series: functional. Put shortly:
as §1

The source made the active and inactive calls. The rule behind the calls is not given here.

Turning to `O=C1CCCN2N=C(C(F)(F)F)SC2=N1`, the selectivity ratio in [1] turned out to be 3.32. Further, the Time in the series on Mus musculus [2] and in the series on Mus musculus [3] was 14 min in each case.
Consider `Cc1ccc(C2=NN3CCCC(=O)N=C3S2)cc1`, for which the selectivity ratio in [1] was found to be 1.25. In addition, the outcome in the series with Mus musculus [4] was inactive. Besides, the Time in the series on Mus musculus [5] is reported as 20 min.
Take `O=C1CCCN2N=C(c3ccccc3)SC2=N1`: the selectivity ratio in [1] turned out to be 6.62. In addition, the Time in the series with Mus musculus [6] amounted to 62.5 min; in the series with Mus musculus [7], 94.8 min; with Mus musculus [8] it was 7.5 min; with Mus musculus [9], 6.4 min; with Mus musculus [10] it was 5 min; with Mus musculus [11] it was 15 min.
For `CCCC(C)C1(CC)C(=O)[N-]C(=S)NC1=O.[Na+]` (centres undefined) [THIOPENTAL SODIUM], in [1], the selectivity ratio was 6.1. The Time in the series on Mus musculus [12] is listed as 45 min; with Mus musculus [13] it was 2 min.
As for `O=C1CCCN2N=C(c3ccc(Br)cc3)SC2=N1`, the selectivity ratio in series [1] is 1.5. Besides, in the series on Mus musculus [7], the result was inactive. Also, the Time in the series with Mus musculus [14] was found to be 3.1 min; with Mus musculus [9], 43.4 min; in the series with Mus musculus [15] it was 75 min.
For the molecule `CC1=NN2CCCC(=O)N=C2S1`, in series [1], the selectivity ratio is 3.55. In addition, the Time in the series on Mus musculus [16] is 6 min; with Mus musculus [17], 25 min.
